# Assay results: ChEMBL document CHEMBL4354820, “Optimizing Targeted Inhibitors of P-Glycoprotein Using Computational and Structure-Guided Approaches” (J Med Chem, 2019); call rule not given here
# Assays:
# [1] = target: T1, ATP-dependent translocase ABCB1 (Homo sapiens, UniProt P08183); test: Reversal of P-gp mediated multidrug resistance in human DU145-TxR cells overexpressing P-gp assessed as potentiation of paclitaxel-induced cytotoxicity by measuring fold reduction paclitaxel IC50 at 5 uM after 48 hrs by MTT assay relative to paclitaxel alone; type: cell-based
# Outline: (§1)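 DU145TXR cells seeded at 3000 per well, 24 h later treated 48 h with paclitaxel alone or with 3, 5, 7 or 10 μM inhibitor in complete medium (DMSO vehicle). MTT 4 h, formazan dissolved in DMSO, A570 read, background subtracted, viability relative to DMSO. IC50 by four-parameter nonlinear fit; eight replicates, at least two experiments. Fold values compare paclitaxel alone or with parent inhibitor.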
# [2] = target: T1, ATP-dependent translocase ABCB1; test: Reversal of P-gp mediated multidrug resistance in human DU145-TxR cells overexpressing P-gp assessed as potentiation of paclitaxel-induced cytotoxicity by measuring fold reduction paclitaxel IC50 at 5 uM after 48 hrs by MTT assay relative to parent compound; type: cell-based; outline: as §1
# [3] = tested on: P-glycoprotein 1 Abcb1a (Mus musculus); test: Inhibition of 2',3'-(2,2,5,5,-tetramethyl-3-pyrroline-l-oxyl-3-carboxylic acid ester)ATP interaction with mouse MDR3 P-gp expressed in Escherichia coli BL21 (DE3) assessed as reduction in ATP binding from 2 to 1 of nucleotide to mol of protein by ESR analysis (reference value: 1.8 +/- 0.1)
# [4] = target: T1, ATP-dependent translocase ABCB1; test: Reversal of P-gp mediated multidrug resistance in human DU145-TxR cells overexpressing P-gp assessed as potentiation of paclitaxel-induced cytotoxicity by measuring fold reduction paclitaxel IC50 at 3 uM after 48 hrs by MTT assay relative to parent compound; type: cell-based; outline: as §1
# [5] = target: T1, ATP-dependent translocase ABCB1; test: Reversal of P-gp mediated multidrug resistance in human DU145-TxR cells overexpressing P-gp assessed as potentiation of paclitaxel-induced cytotoxicity by measuring fold reduction paclitaxel IC50 at 10 uM after 48 hrs by MTT assay relative to paclitaxel alone; type: cell-based; outline: as §1
# [6] = target: T2, P-glycoprotein (ABCB1, mouse MDR3) ATPase (Mus musculus, UniProt P21447); test: Basal ATPase hydrolysis in recombinant mouse MDR3 expressed in Pichia pastoris measured after 30 mins in presence of NADH by coupled enzyme assay (reference value: 100 +/- 7 %); parameters: scale not given: the % may be the effect or the level left; conditions: recombinant mouse MDR3 (P-gp) expressed in Pichia pastoris
# [7] = target: T1, ATP-dependent translocase ABCB1; test: Ratio of inhibition of P-gp overexpressed in human DU145-TxR cells assessed as increase in intracellular compound accumulation after 2.5 hrs in presence of tariquidar by LC-MS/MS analysis to Inhibition of P-gp overexpressed in human DU145-TxR cells assessed as decrease in intracellular compound accumulation after 2.5 hrs in absence of tariquidar by LC-MS/MS analysis; type: cell-based
# Outline: (§2)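 P-gp-overexpressing DU145TXR cells exposed to test compounds with or without tariquidar. Intracellular compound measured by LC–MS/MS, with daunorubicin as a transported-substrate control. Ratio is accumulation with tariquidar divided by accumulation without.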
# [8] = target: T1, ATP-dependent translocase ABCB1; test: Inhibition of P-gp overexpressed in human DU145-TxR cells assessed as increase in cellular accumulation of calcein AM at 2 uM preincubated for 6 hrs followed by calcein AM addition by fluorescence imaging analysis; type: cell-based
# Outline: (§3)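 Confluent DU145TXR monolayers in phenol red-free RPMI 1640 given 2 μM inhibitor (DMSO vehicle) and 1 μg mL−1 calcein AM, either added together or after a 6 h inhibitor-only preincubation at 37 °C. Calcein fluorescence (ex 485 / em 535 nm) read over 60 min at 20 min intervals. Six replicates, at least two independent experiments.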
# [9] = target: T1, ATP-dependent translocase ABCB1; test: Reversal of P-gp mediated multidrug resistance in human DU145-TxR cells overexpressing P-gp assessed as potentiation of paclitaxel-induced cytotoxicity by measuring fold reduction paclitaxel IC50 at 7 uM after 48 hrs by MTT assay relative to parent compound; type: cell-based; outline: as §1
# [10] = target: T1, ATP-dependent translocase ABCB1; test: Reversal of P-gp mediated multidrug resistance in human DU145-TxR cells overexpressing P-gp assessed as potentiation of paclitaxel-induced cytotoxicity by measuring fold reduction paclitaxel IC50 at 3 uM after 48 hrs by MTT assay relative to paclitaxel alone; type: cell-based; outline: as §1
# [11] = target: T2, P-glycoprotein (ABCB1, mouse MDR3) ATPase; test: Stimulation of verampil-mediated ATPase hydrolysis in recombinant mouse MDR3 expressed in Pichia pastoris measured after 30 mins in presence of NADH by coupled enzyme assay (reference value: 100 +/- 8 %); parameters: scale not given: the % may be the effect or the level left; conditions: recombinant mouse MDR3 (P-gp) expressed in Pichia pastoris, read-out: Activity
# [12] = target: T1, ATP-dependent translocase ABCB1; test: Reversal of P-gp mediated multidrug resistance in human DU145-TxR cells overexpressing P-gp assessed as potentiation of paclitaxel-induced cytotoxicity by measuring fold reduction paclitaxel IC50 at 10 uM after 48 hrs by MTT assay relative to parent compound; type: cell-based; outline: as §1
# [13] = target: T3, P-glycoprotein (ABCB1, MDR1) ATPase (Homo sapiens, UniProt P08183); test: Inhibition of verampil-stimulated ATPase hydrolysis in recombinant human MDR1 expressed in Pichia pastoris measured after 30 mins in presence of NADH by coupled enzyme assay (reference value: 100 +/- 6 %); parameters: scale not given: the % may be the effect or the level left; conditions: recombinant human MDR1 (P-gp) expressed in Pichia pastoris
# [14] = target: T1, ATP-dependent translocase ABCB1; test: Inhibition of P-gp overexpressed in human DU145-TxR cells assessed as increase in cellular accumulation of calcein AM at 2 uM pretreated followed by calcein AM addition by fluorescence imaging analysis; type: cell-based; outline: as §3
# [15] = target: T3, P-glycoprotein (ABCB1, MDR1) ATPase; test: Basal ATPase hydrolysis in recombinant human MDR1 expressed in Pichia pastoris measured after 30 mins in presence of NADH by coupled enzyme assay (reference value: 100 +/- 5 %); parameters: scale not given: the % may be the effect or the level left; conditions: recombinant human MDR1 (P-gp) expressed in Pichia pastoris
# [16] = target: T1, ATP-dependent translocase ABCB1; test: Reversal of P-gp mediated multidrug resistance in human DU145-TxR cells overexpressing P-gp assessed as potentiation of paclitaxel-induced cytotoxicity by measuring fold reduction paclitaxel IC50 at 7 uM after 48 hrs by MTT assay relative to paclitaxel alone; type: cell-based; outline: as §1
# [17] = target: P-glycoprotein 1 Abcb1a (Mus musculus); test: Inhibition of spin-labelled adenine nucleotide interaction with mouse MDR3 P-gp expressed in Escherichia coli BL21 (DE3) assessed as apparent dissociation constant by ESR analysis (reference value: 36.5 +/- 3.6 uM)
# [18] = target: T1, ATP-dependent translocase ABCB1; test: Inhibition of P-gp overexpressed in human DU145-TxR cells assessed as decrease in intracellular compound accumulation after 2.5 hrs in absence of tariquidar by LC-MS/MS analysis; type: cell-based; outline: as §2
# [19] = target: T1, ATP-dependent translocase ABCB1; test: Inhibition of P-gp overexpressed in human DU145-TxR cells assessed as increase in intracellular compound accumulation after 2.5 hrs in presence of tariquidar by LC-MS/MS analysis; type: cell-based; outline: as §2
# [20] = target: T2, P-glycoprotein (ABCB1, mouse MDR3) ATPase; test: Inhibition of verampil-stimulated ATPase hydrolysis in recombinant mouse MDR3 expressed in Pichia pastoris measured after 30 mins in presence of NADH by coupled enzyme assay (reference value: 100 +/- 8 %); parameters: scale not given: the % may be the effect or the level left; conditions: recombinant mouse MDR3 (P-gp) expressed in Pichia pastoris
# [21] = target: T2, P-glycoprotein (ABCB1, mouse MDR3) ATPase; test: Stimulation of basal ATPase hydrolysis in recombinant mouse MDR3 expressed in Pichia pastoris measured after 30 mins in presence of NADH by coupled enzyme assay (reference value: 100 +/- 7 %); parameters: scale not given: the % may be the effect or the level left; conditions: recombinant mouse MDR3 (P-gp) expressed in Pichia pastoris, read-out: Activity
# T3 sequence (P08183 whole entry): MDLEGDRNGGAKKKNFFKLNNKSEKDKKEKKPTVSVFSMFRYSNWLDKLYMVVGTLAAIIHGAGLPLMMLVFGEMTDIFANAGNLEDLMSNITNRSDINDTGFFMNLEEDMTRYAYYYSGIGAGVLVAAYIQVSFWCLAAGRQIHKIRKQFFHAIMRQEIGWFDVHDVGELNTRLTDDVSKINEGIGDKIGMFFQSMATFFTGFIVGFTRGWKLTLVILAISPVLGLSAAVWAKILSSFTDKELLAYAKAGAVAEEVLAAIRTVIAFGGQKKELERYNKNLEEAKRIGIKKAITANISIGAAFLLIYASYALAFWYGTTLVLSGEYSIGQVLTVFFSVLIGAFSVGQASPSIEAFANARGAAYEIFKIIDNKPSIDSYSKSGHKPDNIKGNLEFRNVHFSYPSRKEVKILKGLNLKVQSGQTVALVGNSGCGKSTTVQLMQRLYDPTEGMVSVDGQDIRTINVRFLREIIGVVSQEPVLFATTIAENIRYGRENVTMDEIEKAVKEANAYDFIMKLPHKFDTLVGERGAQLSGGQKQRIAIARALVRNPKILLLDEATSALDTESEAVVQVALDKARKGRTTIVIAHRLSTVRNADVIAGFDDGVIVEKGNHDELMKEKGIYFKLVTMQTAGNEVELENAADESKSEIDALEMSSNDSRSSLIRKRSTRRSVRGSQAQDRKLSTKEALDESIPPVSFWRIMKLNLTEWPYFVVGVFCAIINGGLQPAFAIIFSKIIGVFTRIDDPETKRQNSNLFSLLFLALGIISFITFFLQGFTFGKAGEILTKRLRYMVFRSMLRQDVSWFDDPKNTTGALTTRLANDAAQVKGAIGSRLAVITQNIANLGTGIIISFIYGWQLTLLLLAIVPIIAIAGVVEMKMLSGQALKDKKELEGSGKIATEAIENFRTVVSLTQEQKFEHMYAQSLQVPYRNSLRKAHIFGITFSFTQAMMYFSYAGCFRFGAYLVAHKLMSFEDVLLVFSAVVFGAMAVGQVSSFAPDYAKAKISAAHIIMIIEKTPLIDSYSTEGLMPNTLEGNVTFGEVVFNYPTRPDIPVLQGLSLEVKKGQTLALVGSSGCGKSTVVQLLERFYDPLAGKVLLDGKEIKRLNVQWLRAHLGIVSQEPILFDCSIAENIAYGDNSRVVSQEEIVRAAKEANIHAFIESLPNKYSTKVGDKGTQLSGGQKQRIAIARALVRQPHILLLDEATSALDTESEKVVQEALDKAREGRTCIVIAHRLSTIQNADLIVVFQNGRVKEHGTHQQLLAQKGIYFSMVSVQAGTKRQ
# T1 sequence (P08183 whole entry): as above
# T2 sequence (P21447 whole entry): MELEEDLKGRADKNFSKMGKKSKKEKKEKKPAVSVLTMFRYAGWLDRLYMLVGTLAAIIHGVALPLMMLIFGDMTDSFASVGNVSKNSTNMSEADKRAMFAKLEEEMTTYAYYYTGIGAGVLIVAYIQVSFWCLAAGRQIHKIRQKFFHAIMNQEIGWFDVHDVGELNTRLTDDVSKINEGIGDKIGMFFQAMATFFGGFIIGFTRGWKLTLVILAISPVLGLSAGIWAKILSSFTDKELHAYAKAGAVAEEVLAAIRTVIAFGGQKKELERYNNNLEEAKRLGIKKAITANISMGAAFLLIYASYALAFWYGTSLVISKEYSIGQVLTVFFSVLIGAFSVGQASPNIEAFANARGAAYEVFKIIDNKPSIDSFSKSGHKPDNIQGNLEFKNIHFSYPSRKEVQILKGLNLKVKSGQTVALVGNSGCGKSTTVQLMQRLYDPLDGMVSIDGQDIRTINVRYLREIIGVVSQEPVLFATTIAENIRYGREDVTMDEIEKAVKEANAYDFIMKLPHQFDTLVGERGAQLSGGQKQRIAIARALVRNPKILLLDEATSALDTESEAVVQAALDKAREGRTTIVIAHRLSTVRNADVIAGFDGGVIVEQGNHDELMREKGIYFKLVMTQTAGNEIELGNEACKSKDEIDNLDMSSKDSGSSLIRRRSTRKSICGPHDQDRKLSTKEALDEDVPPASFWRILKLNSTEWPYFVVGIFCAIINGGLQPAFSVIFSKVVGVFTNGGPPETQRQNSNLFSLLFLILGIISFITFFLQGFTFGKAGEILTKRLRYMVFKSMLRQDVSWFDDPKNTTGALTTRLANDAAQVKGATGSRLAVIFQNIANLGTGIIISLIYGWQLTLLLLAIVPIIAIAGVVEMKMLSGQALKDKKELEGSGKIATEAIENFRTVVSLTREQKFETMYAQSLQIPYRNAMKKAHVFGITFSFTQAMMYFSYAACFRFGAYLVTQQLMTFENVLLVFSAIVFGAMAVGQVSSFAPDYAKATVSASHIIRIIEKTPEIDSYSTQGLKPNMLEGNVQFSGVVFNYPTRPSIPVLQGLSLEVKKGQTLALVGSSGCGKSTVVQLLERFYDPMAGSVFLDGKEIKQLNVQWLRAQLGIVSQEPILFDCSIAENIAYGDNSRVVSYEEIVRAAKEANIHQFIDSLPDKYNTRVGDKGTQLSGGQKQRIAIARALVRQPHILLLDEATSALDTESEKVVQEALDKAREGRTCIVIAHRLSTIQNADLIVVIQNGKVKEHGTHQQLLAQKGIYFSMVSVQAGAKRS
SMILES,fold change (FC) [1],fold change (FC) [2],Activity [3],fold change (FC) [4],fold change (FC) [5],Activity at 0.5 h [6],Ratio [7],inhibition (INH) [8],fold change (FC) [9],fold change (FC) [10],Activity at 0.5 h [11],fold change (FC) [12],Activity at 0.5 h [13],inhibition (INH) [14],Activity at 0.5 h [15],fold change (FC) [16],Kd [17],inhibition (INH) [18],inhibition (INH) [19],further results
Cc1cc(C)c(-c2cc(NC(=O)CSCC(=O)Nc3ccc4ccccc4c3)n(-c3ccccc3)n2)cc1C,46,4.2,1.6,4.1,1060,70%,0.9,Active,8.4,14,141%,11,40%,Active,70%,303,22.2 µM,,,
Cc1cc(C)c(-c2cc(NC(=O)CSCC(=O)NC34CC5CC(CC(C5)C3)C4)n(-c3ccccc3)n2)cc1C,19,1.8,1.3,2.7,163,78%,1,Active,2.8,9.2,,1.6,63%,Not Active,74%,101,22.9 µM,Not Active,Not Active,Activity at 0.5 h [20]: 41%
Cc1cc(C)c(-c2cc(NC(=O)CSCC(=O)NC(c3ccccc3)c3ccccc3)n(-c3ccccc3)n2)cc1C,38,3.5,1.6,3.9,193,,1.2,Active,3.7,13,116%,1.9,54%,Not Active,76%,133,21.6 µM,Not Active,Not Active,Activity at 0.5 h [21]: 148%
